EBI2 block: EBI2 (human) antagonism; P32249; EBI2 beta-arrestin recruitment, luminescence, 7a,25-OHC stimulated; inhibition, % at 5 µM; 360,000 tested, 0.81% active; in the data active means inhibition above about 38%;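 further: enzyme fragment complementation signal reports receptor beta-arrestin coupling in cells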
CXCR6 block: CXCR6 (human) receptor inhibition; O00574; CHO-K1 PathHunter CXCR6 beta-arrestin, luminescence; inhibition, % at 20 µM; 360,000 tested, 0.36% active; in the data active means inhibition above about 34%, passing the limit was not always enough;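 further: antagonist mode with CXCL16 agonist at 10 nM final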
APJ agonist: APJ receptor agonism | CHO-K1 APJ PathHunter beta-arrestin, luminescence; 0% DMSO wells, 100% apelin | P35414 | 330,000 tested, 0.11% active | activation, % at 20 µM;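 active means activation more than six SD over the plate average, tested at 20 µM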
Target sequence (P35414 whole entry, looked up): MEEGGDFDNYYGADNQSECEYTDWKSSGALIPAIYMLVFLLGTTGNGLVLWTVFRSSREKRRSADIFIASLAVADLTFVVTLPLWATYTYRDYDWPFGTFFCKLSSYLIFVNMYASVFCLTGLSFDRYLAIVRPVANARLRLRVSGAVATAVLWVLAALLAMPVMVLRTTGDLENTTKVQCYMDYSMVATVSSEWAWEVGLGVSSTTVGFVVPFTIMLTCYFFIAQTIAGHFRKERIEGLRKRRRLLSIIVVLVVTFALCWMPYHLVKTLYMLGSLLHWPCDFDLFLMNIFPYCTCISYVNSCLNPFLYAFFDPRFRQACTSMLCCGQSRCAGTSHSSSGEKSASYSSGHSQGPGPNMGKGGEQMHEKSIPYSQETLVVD
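Assay system: CHO-K1 APJ beta-arrestin complementation cell line / Compound: single test compound dose, 20 µM final, 1% DMSO / Times: overnight seeding, 90 min compound at 25 °C, 1 h detection / Technique: beta-gal luminescence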
APJ antag: antagonists of human APJ apelin receptor. P35414. CHO-K1 APJ beta-arrestin complementation, luminescence. inhibition, % at 20 µM. 330,000 tested, 0.32% active;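 active means inhibition above about 40% at 20 µM, limit read from the data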;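 further: cells challenged with 10 nM apelin-13 agonist together with compound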
CCR6 antag: blocks CCL20-driven beta-arrestin recruitment at human CCR6; CHO-K1 CCR6 PathHunter beta-arrestin, luminescence, CCL20-stimulated; inhibition, % at 20 µM; 340,000 tested, 0.49% active; AID 493098;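 active means compounds whose inhibition of the agonist-driven luminescence signal at 20 µM reaches about 50%, limit read from the data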;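 further: cells stimulated with CCL20 at 14 nM final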
APJ ag confirm: APJ receptor agonism confirmation; shares compounds with APJ agonist; CHO-K1 APJ PathHunter beta-arrestin, luminescence; activation, % at 20 µM; 310 tested, 10% active;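 active means activation above 40%, taking the highest of four retests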
Numbers stand for hits. Compounds with a hit are over-represented: about 1.5% of the library has one in this group of screens.

Screening Oc1ccccc1CNc1ccc(Br)cn1 returned EBI2 block inactive, CXCR6 block inactive, APJ agonist 18, APJ antag inactive, CCR6 antag inactive and APJ ag confirm inactive.
Screening O=C(OCc1ccccc1)N1CCC2CC1c1ccc(N3CCNCC3)cc12 (configuration not stated) returned EBI2 block inactive and CXCR6 block inactive.
`COc1cc2c(cc1NC(=O)c1cccc([N+](=O)[O-])c1)oc1ccccc12` gave EBI2 block inactive, CXCR6 block inactive, APJ agonist 42.4, APJ antag inactive, CCR6 antag inactive and APJ ag confirm 52.9.
Screening CC(C)C[C@@H](CO)N(Cc1ccccc1)S(=O)(=O)N(Cc1ccccc1)[C@H](CO)CC(C)C returned EBI2 block inactive, CXCR6 block inactive, APJ agonist 11, APJ antag inactive, CCR6 antag inactive and APJ ag confirm inactive.
`O=C(CN1C(=O)C2C3C=CC(C3)C2C1=O)OCC(=O)c1ccc(Cl)cc1` (configuration not stated) gave EBI2 block inactive, CXCR6 block inactive, APJ agonist inactive, APJ antag inactive and CCR6 antag inactive.
For Cc1ccccc1S(=O)(=O)NC(=O)C1(C)CCN1C(=O)CC(c1ccccc1)c1ccccc1 (configuration not stated) the results were EBI2 block inactive and CXCR6 block inactive.
Screening Oc1ccc(/C=N/Nc2ccnc3cc(Cl)ccc23)cc1O returned EBI2 block inactive, CXCR6 block inactive, APJ agonist 15, APJ antag inactive, CCR6 antag inactive and APJ ag confirm inactive.
COC(=O)[C@@]12C[C@@H](CC(=O)N3CCN(C(=O)c4ccco4)CC3)C(=O)N(Cc3ccccc3)C1=CCC(C)(C)C2 was read as EBI2 block inactive.
`CN1CCN(c2ccc(NC(=S)NC(=O)c3cccc4ccccc34)cc2)CC1` gave EBI2 block inactive, CXCR6 block inactive, APJ agonist 28, APJ antag inactive, CCR6 antag inactive and APJ ag confirm inactive.
CCOC(=O)[C@]12CCC=C1N(Cc1ccco1)C(=O)[C@H](CC(=O)N1CCCC1)C2 was read as EBI2 block inactive and CXCR6 block inactive.
O=C(O)C1(Nc2ccccc2Cl)CCCC1 was read as EBI2 block inactive, CXCR6 block inactive and CCR6 antag inactive.
`C=CCN1C(=O)C(=Cc2ccc3c(c2)CCC3)SC1=S` gave EBI2 block inactive and CXCR6 block inactive.
`COc1ccc2[nH]c3c(c2c1)CCN1C(=O)N([C@@H](C)C(=O)NC2CCN(Cc4ccccc4)CC2)C(=O)[C@]31C` gave EBI2 block inactive, CXCR6 block inactive, APJ agonist 18.3, APJ antag inactive, CCR6 antag inactive and APJ ag confirm inactive.
For CC(C)Nc1ccc(Nc2ccnc3cc4ccccc4cc23)cc1 the results were EBI2 block inactive, CXCR6 block inactive, APJ agonist 24, APJ antag inactive, CCR6 antag inactive and APJ ag confirm inactive.
COc1ccc(N(CC(=O)Nc2cc(C)ccc2C)S(=O)(=O)c2c(C)noc2C)cc1 was read as EBI2 block inactive, CXCR6 block inactive, APJ agonist inactive, APJ antag inactive and CCR6 antag inactive.
`COc1ccccc1N=c1c2c([N+](=O)[O-])cc([N+](=O)[O-])cc2n(O)n1-c1ccccc1OC` gave APJ agonist 15, APJ antag inactive and APJ ag confirm inactive.
Screening CC(=O)c1c(C)[nH]c(C(=O)OCc2cc(-c3ccco3)on2)c1C returned EBI2 block inactive, CXCR6 block inactive, APJ agonist 13, APJ antag inactive, CCR6 antag inactive and APJ ag confirm inactive.
For c1ccc(CNc2nc(NCc3ccccc3)c3ccccc3n2)cc1 the results were EBI2 block inactive, CXCR6 block inactive, APJ agonist 28, APJ antag inactive, CCR6 antag inactive and APJ ag confirm inactive.
C#CCOCCOCCOCCNc1nc(N2CCN(C(=O)CCCCCCCCCCNC(=O)[C@H]([C@@H](C)CC)n3cc(CCCCCN)nn3)CC2)nc(N2CCN(C(=O)CCCCCCCCCCNC(=O)[C@H]([C@@H](C)CC)n3cc(CCCCN=C(N)N)nn3)CC2)n1 was read as EBI2 block inactive, CXCR6 block inactive, APJ agonist 51, APJ antag inactive and APJ ag confirm inactive.
For Cc1nn(-c2ccccc2)nc1C(=O)Nc1cccc(C(=O)NC2CC2)c1 the results were EBI2 block inactive and CXCR6 block inactive.
`Cc1ccccc1C(=O)O/N=C/c1c(N2CCOCC2)n(C)c2ccccc12` gave EBI2 block inactive, CXCR6 block inactive, APJ agonist 15, APJ antag inactive, CCR6 antag inactive and APJ ag confirm inactive.
`N/C(Cc1ccc(Cl)c(Cl)c1)=N\OC(=O)c1ccc(Br)o1` gave EBI2 block inactive, CXCR6 block inactive, APJ agonist 20.9, APJ antag inactive, CCR6 antag inactive and APJ ag confirm inactive.
`CC(C)Cn1cc(-c2cccc3nccn23)cn1` gave EBI2 block inactive and CXCR6 block inactive.
CC(C)(C)OC(=O)NCCCCCNC(=O)c1nc[nH]c1C(=O)NCc1ccc(CNC(=O)OC(C)(C)C)cc1 was read as EBI2 block inactive, CXCR6 block inactive, APJ agonist 11.9, APJ antag inactive, CCR6 antag inactive and APJ ag confirm inactive.
`CCn1c2ccccc2c2nnc(SCc3ccccc3)nc21` gave EBI2 block inactive, CXCR6 block inactive, APJ agonist inactive, APJ antag inactive and CCR6 antag inactive.
`CNC(=S)NNC(=O)CCn1nc(C)c(Br)c1C` gave EBI2 block inactive, CXCR6 block inactive, APJ agonist inactive, APJ antag inactive and CCR6 antag inactive.
`Cn1nccc1-c1ccc(C(=O)NCc2ccc(Cl)cc2)c2occc12` gave EBI2 block inactive and CXCR6 block inactive.
`N/C(=N\OC(=O)c1cccnc1)c1ccccc1Cl` gave EBI2 block inactive, CXCR6 block inactive, APJ agonist 8.9, APJ antag inactive, CCR6 antag inactive and APJ ag confirm inactive.
`Cc1cc(F)ccc1-c1cc(C(=O)NCc2ccco2)[nH]n1` gave EBI2 block inactive and CXCR6 block inactive.
For Cc1ccc(Oc2nnc(-c3ccccc3)cc2C#N)cc1 the results were EBI2 block inactive, CXCR6 block inactive, APJ agonist 22.4, APJ antag inactive, CCR6 antag inactive and APJ ag confirm inactive.
For CCCCC(=O)N(C)c1c(CC)nc2c(OCC(=O)N3CCOCC3)cccn12 the results were EBI2 block inactive and CXCR6 block inactive.
